# CHOP UPR activ: activators of apoptotic CHOP UPR arm, primary screen, cell-based, CHO-CHOP luciferase reporter, luminescence, uHTS; UPR activation; percent of tunicamycin response over DMSO baseline; activation, % at 10 µM; 330,000 tested, 0.34% active;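 active = at 10 µM dose, activation of 40% or more, normalized to positive control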;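 also: 100% = tunicamycin at 10 µg/mL and 0% = DMSO alone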
#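 Evaluation: % reporter activation, DMSO baseline versus tunicamycin full activation; System: CHO-CHOP luciferase reporter cell line; Input: 500 cells/well; Incubation: 6 h compound treatment, 37 °C; Measured by: Steady-Glo luciferase luminescence; Dosing: one dose, 10 µM in 0.5% DMSO; Buffer or medium: F12 medium, 10% FBS; Benchmarks: positive tunicamycin 10 µg/mL, negative DMSO alone.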
# XBP1 UPR activ: activators of adaptive XBP1 UPR arm, primary screen, cell-based, CHO-XBP1 luciferase reporter, luminescence, uHTS; 330,000 tested, 0.33% active; activation, % at 20 µM; IRE1-XBP1 UPR activation; percent of tunicamycin response, DMSO as zero;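 active = versus positive control, 20 µM dose yields 30% or more activation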;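 also: 100% = tunicamycin at 10 µg/mL and 0% = DMSO only wells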
#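 Signal: luciferase luminescence; Assay system: CHO-XBP1 luciferase reporter cells; Amount: one thousand reporter cells per well; Dosing: 20 µM single concentration, DMSO 1%; Benchmarks: high control tunicamycin 10 µg/mL final, low control DMSO vehicle only; Schedule: 6 h compound exposure at 37 °C, 5% CO2; Evaluation: percent activation relative to tunicamycin reference.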
# CHOP inhibitor: inhibitors of CHOP promoter induction, primary screen, cell-based, unfolded protein response, luciferase reporter. CHO-K1 CHOP-promoter luciferase, tunicamycin-induced, 15-18 h. inhibition, % at 10 µM. 220,000 tested, 3.8% active. AID 2732, 2010;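 active = compounds that reduced the stress-induced luciferase reporter signal by more than about 70% of percent inhibition, limit read from the data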;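 also: 0% = tunicamycin plus vehicle and 100% = wells without tunicamycin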
# 697 NFkB inh: inhibitors of PMA/ionomycin-induced NF-kB reporter, 697 cells, primary screen, B-cell NF-kB inhibitor project, cell-based, luminescence, uHTS. 697 B-cell NF-kB luciferase reporter, 16 h. inhibition, % at 4 µM. 330,000 tested, 0.33% active. AID 435022, 2010; in the data active = inhibition above about 35%
# Jurkat NFkB inh: inhibitors of induced NF-kB luciferase reporter, primary screen, TCR NF-kB activation inhibitor project, cell-based, luminescence, uHTS; Jurkat, PMA/ionomycin-induced NF-kB luciferase reporter; inhibition, % at 4 µM; 330,000 tested, 0.53% active; in the data active = inhibition above about 50%
# CHOP inh conf: retest of CHOP induction inhibitors, confirmation, cell-based | shares compounds with CHOP inhibitor | CHO-CHOP promoter luciferase reporter, tunicamycin-induced, luminescence | inhibition, % at 10 µM | 2,100 tested, 45% active | AID 504437, 2011;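 active = mean of three repeat readings of reporter signal inhibition above a set limit, cut at about 70% in these data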;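 also: 0% = tunicamycin plus vehicle and 100% = wells lacking tunicamycin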
# Numbers without * were called inactive; . = no result shown. The full list was thinned out, with hits kept by preference.
SMILES,CHOP UPR activ,XBP1 UPR activ,CHOP inhibitor,697 NFkB inh,Jurkat NFkB inh,CHOP inh conf
COc1ccc(N=Cc2c(O)n(CC3CCCO3)c(=O)[nH]c2=O)cc1 (configuration not stated),-1.2,-0.5,-13.8,-20.4,-20.7,.
c1ccc2sc(C3(N4CCCCC4)CCCCC3)cc2c1,.,.,-1.6,.,.,.
O=C1NC(=O)C(=Cc2ccc(SC3CCCCC3)o2)C(=O)N1,1.6,1.0,108.0*,-1.7,-2.9,54.7
Cc1cc(C)cc(N2C(=O)NC(=O)/C(=C\C=C\c3ccco3)C2=O)c1,.,.,107.3*,.,.,-16.2
O=C(CSC1c2ccccc2-c2ccccc21)N/N=C/c1ccccc1O,-2.7,0.7,99.7*,-6.8,20.9,117.6*
CCCCn1c(O)c(C=NC2CC3CCC2(C)C3(C)C)c(=O)[nH]c1=O (configuration not stated),1.1,-0.1,95.3*,-45.0,-37.5,.
CCOC(=O)c1c(-n2c(C)cc(C=C3C(=O)NC(=O)NC3=O)c2C)sc2c1CCCC2,5.3,0.1,96.2*,-7.8,-2.3,41.5
CCN(CC)C(=O)N[C@@H]1C[C@@H]2c3cccc4[nH]cc(c34)C[C@H]2N(C)C1,.,.,-5.2,.,.,.
Cc1cc(/C=C2\C(=O)NC(=O)N(c3ccc(Cl)cc3)C2=O)c(C)n1C,-0.9,0.7,79.5*,-6.6,2.6,.
CCC(C)NC(=O)c1c(N)n(CC2CCCO2)c2nc3ccccc3nc12 (configuration not stated),1.3,0.9,96.4*,11.8,9.7,103.4*
Cc1ccc(NP(=O)(Oc2ccccc2F)Oc2ccccc2F)cc1,0.0,-1.8,98.1*,0.7,9.1,100.6*
Cc1cc(C)cc(N2C(=O)NC(=O)/C(=C\c3cc(C)n(C)c3C)C2=O)c1,-0.9,-0.3,9.7,-10.5,5.2,.
C[C@]12Cc3cn4c(nc3C=C1CCC1C2CC[C@@]2(C)[C@H]1CC[C@@]2(O)C#N)nc1ccccc14 (some centres not stated),.,.,7.1,.,.,.
N#CC(=Cc1ccc(O)c(O)c1)C(N)=S,.,.,-1.7,.,.,.
CCc1ccc(NP(=O)(Oc2ccccc2F)Oc2ccccc2F)cc1,-0.8,-4.3,97.7*,-4.1,2.3,101.7*
CCOP1(=S)Oc2cc3c(cc2C(C(=O)OC)(C(F)(F)F)O1)OCO3 (configuration not stated),0.3,-2.1,82.4*,-11.1,4.6,.
Clc1ccc2c(c1)C(c1ccccc1Cl)=NCc1nnc(N3CCN(CCSc4ccccc4)CC3)n1-2,-0.9,-3.9,53.5,4.5,2.0,.
CN1C2CCC1/C(=C/c1ccccn1)C(=O)/C2=C\c1ccccn1,.,.,107.7*,.,.,111.1*
N=C(N)c1c(O)n(C2CCCCC2)c(=O)n(C2CCCCC2)c1=O,0.0,6.6,108.0*,-12.7,4.7,73.0*
C1=C(c2c[nH]c3ccccc23)CCNC1,1.1,2.0,76.5*,10.2,-21.8,.
CCCCCCn1c(=O)c(C(=O)Nc2cnccn2)c(O)c2ccccc21,14.1,4.1,96.3*,-16.3,-17.3,119.9*
COc1ccc(CN2CCN(c3ccccc3)CC2)c(C)c1C,0.9,1.8,80.2*,18.3,4.5,.
CCOC(=O)C1(CCOc2ccccc2)CCN(Cc2ccc(C)s2)CC1,-0.5,-1.7,101.3*,-8.7,10.2,57.0
CP(=O)(O)C1=CCNCC1,.,.,0.7,.,.,.
Cc1cccc(NP(=O)(Oc2ccccc2F)Oc2ccccc2F)c1C,1.2,-3.4,58.0,12.8,5.6,.
SMILES,CHOP UPR activ,XBP1 UPR activ,CHOP inhibitor,697 NFkB inh,Jurkat NFkB inh,CHOP inh conf
Cc1ccc2c(c1)CC1(CN2C)C(=O)NC(=O)N(c2ccccc2C)C1=O (configuration not stated),2.1,-1.8,34.1,2.3,-5.7,.
NS(=O)(=O)c1ccc(-c2ccc(C=C3C(=O)NC(=S)NC3=O)o2)cc1,1.9,-1.3,.,2.6,18.9,.
C=CCn1c(O)c(C=Nc2ccc(F)cc2)c(=O)[nH]c1=O,0.3,-3.4,.,-33.0,-49.9,.
Cc1cc2c(C(C)C)c(O)c(O)c(C=O)c2c(O)c1-c1c(C)cc2c(C(C)C)c(O)c(O)c(C=O)c2c1O,.,.,109.4*,.,.,.
CCOC(=O)C1(CCc2ccccc2)CCN(Cc2ccc3c(c2)OCCO3)CC1,-2.5,-2.7,10.4,-21.8,-1.1,.
O=C1NC(=O)C(=Cc2ccc(-c3cc(Cl)ccc3[N+](=O)[O-])o2)C(=O)N1,.,.,105.0*,.,.,-60.0
CCNC(=O)[C@H]1O[C@@H](n2cnc3c(N)ncnc32)C(O)[C@H]1O (some centres not stated),.,.,-16.9,.,.,.
CC1(C)CN=C(Nc2ccc(F)c(F)c2)S1,1.9,0.1,81.9*,-8.0,4.8,.
CN(C)C(=S)SSC(=S)N(C)C,.,.,106.4*,.,.,-133.5
O=c1oc2ccccc2c(O)c1[C@H]1c2ccc(O)cc2Oc2c1c(=O)oc1ccccc21,-1.2,-4.5,-2.9,-12.9,-11.4,.
O=C(O)c1cccc2c1NC(c1cccc([N+](=O)[O-])c1)C1CC(Sc3ccccc3[N+](=O)[O-])C(Cl)C21 (configuration not stated),-0.6,-3.3,50.7,20.0,-4.2,.
CCCCn1c(N)c(C(=O)NCCN2CCOCC2)c2nc3ccccc3nc21,0.2,3.0,27.7,13.4,11.1,.
COC(=O)[C@@H]1[C@@H](C(=O)OC)C2(c3ccccc3-c3ccccc32)N(c2ccc(Cl)cc2)N1C#N,-10.3,-6.6,109.0*,-59.2,38.6,124.3*
Clc1ccc2c(c1)C(c1ccccc1Cl)=NCc1nnc(N3CCN(CCOc4ccccc4)CC3)n1-2,0.1,-1.9,88.3*,-21.3,12.3,.
CCCCCCCCCCCCCC(=O)O[C@@H]1[C@@H](C)[C@@]2(O)[C@@H](C=C(CO)C[C@@]3(O)C(=O)C(C)=C[C@@H]23)C2C(C)(C)[C@@]21OC(C)=O (some centres not stated),.,.,-44.3,.,.,.
CC12NC(Cc3ccccc31)c1ccccc12 (configuration not stated),.,.,-20.6,.,.,.
CCCn1c(C)c(C(=O)c2ccc3ccccc3c2)c2ccccc21,.,.,-17.7,.,.,.
N[C@@H](Cn1cc(I)c(=O)[nH]c1=O)C(=O)O,.,.,-6.8,.,.,.
CC(=O)OC1C=CC2[C@H]3Cc4ccc(O)c5c4[C@@]2(CCN3C)C1O5 (some centres not stated),-0.7,-0.7,.,20.4,-0.4,.
CC(Cc1ccc(OCC(=O)O)cc1)NCC(O)c1cccc(Cl)c1 (configuration not stated),.,.,24.2,.,.,.
